Assay results reported in ChEMBL document CHEMBL4616666, “Discovery of SHP2-D26 as a First, Potent, and Effective PROTAC Degrader of SHP2 Protein” (J Med Chem, 2020).

Assays:
MV4-11 = experiment: Growth inhibition of human MV4-11 cells measured after 4 days by WST8 assay; conditions: MV4-11, 96 h
KYSE-520 cell line = experiment: Growth inhibition of human KYSE520 cells measured after 4 days by WST8 assay; conditions: KYSE-520, 96 h
[1] = biological target: T1, von Hippel-Lindau disease tumor suppressor/Tyrosine-protein phosphatase non-receptor type 11 (Homo sapiens, UniProt Q06124+P40337); experiment: Protac activity at VHL1/SHP2 in human KYSE520 cells assessed as induction of SHP2 degradation at 0.1 uM measured after 6 hrs by Western blot analysis relative to control; type: cell-based
Method in brief: (§1)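 KYSE520 cells in RPMI 1640 + 10% FBS, 37 °C, 5% CO2, were exposed to degrader for 6 h. SHP2 was measured by Western blot and densitometry, with background-subtracted band normalized to net GAPDH band. Values are the average of three independent experiments.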

[2] = biological target: T1, von Hippel-Lindau disease tumor suppressor/Tyrosine-protein phosphatase non-receptor type 11; experiment: Protac activity at VHL1/SHP2 in human KYSE520 cells assessed as induction of SHP2 degradation at 1 uM measured after 6 hrs by Western blot analysis relative to control; type: cell-based; method in brief: as §1
[3] = biological target: T1, von Hippel-Lindau disease tumor suppressor/Tyrosine-protein phosphatase non-receptor type 11; experiment: Protac activity at VHL1/SHP2 in human MV4-11 cells assessed as induction of SHP2 degradation at 0.1 uM measured after 24 hrs by Western blot analysis relative to control; type: cell-based
Method in brief: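 MV4;11 cells in IMDM + 10% FBS were exposed to degrader for 24 h. SHP2 was quantified by Western blot densitometry, with background-subtracted band divided by net GAPDH loading-control band. Average of three independent experiments.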

T1 sequence (P40337 whole entry partner): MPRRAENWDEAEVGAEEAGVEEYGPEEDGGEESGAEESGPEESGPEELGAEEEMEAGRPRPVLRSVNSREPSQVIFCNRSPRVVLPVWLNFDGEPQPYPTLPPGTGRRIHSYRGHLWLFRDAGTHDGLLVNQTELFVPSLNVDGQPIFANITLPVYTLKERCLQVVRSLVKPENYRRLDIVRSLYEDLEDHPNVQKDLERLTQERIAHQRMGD
T1 sequence (Q06124 2-593 limits assumed): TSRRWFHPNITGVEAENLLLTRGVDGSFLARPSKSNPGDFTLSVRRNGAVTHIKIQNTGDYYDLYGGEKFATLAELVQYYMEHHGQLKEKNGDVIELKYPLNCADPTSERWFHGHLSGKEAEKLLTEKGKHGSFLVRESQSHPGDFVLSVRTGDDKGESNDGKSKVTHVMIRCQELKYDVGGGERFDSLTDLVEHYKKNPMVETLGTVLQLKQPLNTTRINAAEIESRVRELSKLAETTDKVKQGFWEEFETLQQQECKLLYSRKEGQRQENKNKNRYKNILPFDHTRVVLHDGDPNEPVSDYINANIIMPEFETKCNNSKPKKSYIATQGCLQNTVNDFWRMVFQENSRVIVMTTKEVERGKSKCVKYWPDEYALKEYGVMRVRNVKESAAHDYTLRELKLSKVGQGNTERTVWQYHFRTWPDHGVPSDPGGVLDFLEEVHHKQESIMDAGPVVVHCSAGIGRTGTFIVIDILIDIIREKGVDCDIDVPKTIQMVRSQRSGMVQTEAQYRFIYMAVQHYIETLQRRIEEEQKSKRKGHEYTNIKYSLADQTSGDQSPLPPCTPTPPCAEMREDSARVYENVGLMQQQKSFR

Structure (SMILES)	Activity [1] [%]	Activity [2] [%]	Activity [3] [%]	IC50 (MV4-11) [µM]	IC50 (KYSE-520 cell line) [µM]
CC1(N)CCN(c2cnc(-c3cccc(Cl)c3Cl)c(N)n2)CC1				1	18.2
CC(=O)Nc1cccc(Sc2ncc(N3CCC(C)(N)CC3)nc2N)c1Cl				6.6	39.4
Cc1ncsc1-c1ccc([C@H](C)NC(=O)[C@@H]2C[C@@H](O)CN2C(=O)[C@@H](NC(=O)CCCCCCCOc2ccc(NC(=O)CCC(=O)Nc3cccc(Sc4ncc(N5CCC(C)(N)CC5)nc4N)c3Cl)cc2)C(C)(C)C)cc1	> 95	> 95	> 95		
Cc1ncsc1-c1ccc([C@H](C)NC(=O)[C@@H]2C[C@@H](O)CN2C(=O)[C@@H](NC(=O)CCCCCCCCCCCCCCC(=O)Nc2cccc(Sc3ncc(N4CCC(C)(N)CC4)nc3N)c2Cl)C(C)(C)C)cc1 (single isomer, unassigned)	62	90	8		
Cc1ncsc1-c1ccc([C@H](C)NC(=O)[C@@H]2C[C@@H](O)CN2C(=O)[C@@H](NC(=O)CCCCCCCCCCCN2CCN(CC(=O)Nc3cccc(Sc4ncc(N5CCC(C)(N)CC5)nc4N)c3Cl)CC2)C(C)(C)C)cc1 (single isomer, unassigned)	80	> 95	6		
Cc1ncsc1-c1ccc([C@H](C)NC(=O)[C@@H]2C[C@@H](O)CN2C(=O)[C@@H](NC(=O)CCCCCCCCCCN2CCN(CC(=O)Nc3cccc(Sc4ncc(N5CCC(C)(N)CC5)nc4N)c3Cl)CC2)C(C)(C)C)cc1 (single isomer, unassigned)	85	> 95	47		
Cc1ncsc1-c1ccc([C@H](C)NC(=O)[C@@H]2C[C@@H](O)CN2C(=O)[C@@H](NC(=O)CCCCCCCCCN2CCN(C(=O)CCC(=O)Nc3cccc(Sc4ncc(N5CCC(C)(N)CC5)nc4N)c3Cl)CC2)C(C)(C)C)cc1 (single isomer, unassigned)	> 95	> 95	> 95		
Cc1ncsc1-c1ccc([C@H](C)NC(=O)[C@@H]2C[C@@H](O)CN2C(=O)[C@@H](NC(=O)CCOCCOCCOCCNC(=O)CCC(=O)Nc2cccc(Sc3ncc(N4CCC(C)(N)CC4)nc3N)c2Cl)C(C)(C)C)cc1 (single isomer, unassigned)	32	87	85		
Cc1ncsc1-c1ccc([C@H](C)NC(=O)[C@@H]2C[C@@H](O)CN2C(=O)[C@@H](NC(=O)COCCOCCOCCNC(=O)CCC(=O)Nc2cccc(Sc3ncc(N4CCC(C)(N)CC4)nc3N)c2Cl)C(C)(C)C)cc1 (single isomer, unassigned)	80	> 95	> 95		
Cc1ncsc1-c1ccc([C@H](C)NC(=O)[C@@H]2C[C@@H](O)CN2C(=O)[C@@H](NC(=O)COCCOCCOCCOCCNC(=O)CCC(=O)Nc2cccc(Sc3ncc(N4CCC(C)(N)CC4)nc3N)c2Cl)C(C)(C)C)cc1 (single isomer, unassigned)	53	> 95	95		

Further lines, with some results ahead:

Activity [1] [%]	Activity [2] [%]	Activity [3] [%]	Structure (SMILES)	IC50 (MV4-11) [µM]	IC50 (KYSE-520 cell line) [µM]
> 95	> 95		Cc1ncsc1-c1ccc([C@H](C)NC(=O)[C@@H]2C[C@@H](O)CN2C(=O)[C@@H](NC(=O)CCCCCCCCCCCNC(=O)CCC(=O)Nc2cccc(Sc3ncc(N4CCC(C)(N)CC4)nc3N)c2Cl)C(C)(C)C)cc1		
> 95	> 95		Cc1ncsc1-c1ccc([C@H](C)NC(=O)[C@@H]2C[C@@H](O)CN2C(=O)[C@@H](NC(=O)CCCCCCCCCCNC(=O)CCC(=O)Nc2cccc(Sc3ncc(N4CCC(C)(N)CC4)nc3N)c2Cl)C(C)(C)C)cc1		
4	0		Cc1ncsc1-c1ccc([C@H](C)NC(=O)[C@@H]2C[C@@H](O)CN2C(=O)[C@@H](NC(=O)CCNC(=O)CC(=O)Nc2cccc(Sc3ncc(N4CCC(C)(N)CC4)nc3N)c2Cl)C(C)(C)C)cc1		
> 95	93		Cc1ncsc1-c1ccc([C@H](C)NC(=O)[C@@H]2C[C@@H](O)CN2C(=O)[C@@H](NC(=O)CCCCCCCCCCCNC(=O)CC(=O)Nc2cccc(Sc3ncc(N4CCC(C)(N)CC4)nc3N)c2Cl)C(C)(C)C)cc1 (single isomer, unassigned)		
> 95	> 95		Cc1ncsc1-c1ccc([C@H](C)NC(=O)[C@@H]2C[C@@H](O)CN2C(=O)[C@@H](NC(=O)CCCCCCCCCCCNC(=O)CCCC(=O)Nc2cccc(Sc3ncc(N4CCC(C)(N)CC4)nc3N)c2Cl)C(C)(C)C)cc1 (single isomer, unassigned)		
> 95	> 95		Cc1ncsc1-c1ccc([C@H](C)NC(=O)[C@@H]2C[C@@H](O)CN2C(=O)[C@@H](NC(=O)CCCCCCCCCCNC(=O)CC(=O)Nc2cccc(Sc3ncc(N4CCC(C)(N)CC4)nc3N)c2Cl)C(C)(C)C)cc1 (single isomer, unassigned)		
> 95	> 95		Cc1ncsc1-c1ccc([C@H](C)NC(=O)[C@@H]2C[C@@H](O)CN2C(=O)[C@@H](NC(=O)CCCCCCCCCNC(=O)CC(=O)Nc2cccc(Sc3ncc(N4CCC(C)(N)CC4)nc3N)c2Cl)C(C)(C)C)cc1 (single isomer, unassigned)		
81	80		Cc1ncsc1-c1ccc([C@H](C)NC(=O)[C@@H]2C[C@@H](O)CN2C(=O)[C@@H](NC(=O)CCCCCCCCNC(=O)CC(=O)Nc2cccc(Sc3ncc(N4CCC(C)(N)CC4)nc3N)c2Cl)C(C)(C)C)cc1 (single isomer, unassigned)		
20	14		Cc1ncsc1-c1ccc([C@H](C)NC(=O)[C@@H]2C[C@@H](O)CN2C(=O)[C@@H](NC(=O)CCCCCCCNC(=O)CC(=O)Nc2cccc(Sc3ncc(N4CCC(C)(N)CC4)nc3N)c2Cl)C(C)(C)C)cc1 (single isomer, unassigned)		
0	0		Cc1ncsc1-c1ccc([C@H](C)NC(=O)[C@@H]2C[C@@H](O)CN2C(=O)[C@@H](NC(=O)CCCCCCNC(=O)CC(=O)Nc2cccc(Sc3ncc(N4CCC(C)(N)CC4)nc3N)c2Cl)C(C)(C)C)cc1 (single isomer, unassigned)		
0	3		Cc1ncsc1-c1ccc([C@H](C)NC(=O)[C@@H]2C[C@@H](O)CN2C(=O)[C@@H](NC(=O)CCCCCNC(=O)CC(=O)Nc2cccc(Sc3ncc(N4CCC(C)(N)CC4)nc3N)c2Cl)C(C)(C)C)cc1 (single isomer, unassigned)		
0	82	9	Cc1ncsc1-c1ccc([C@H](C)NC(=O)[C@@H]2C[C@@H](O)CN2C(=O)[C@@H](NC(=O)CCCCN2CCN(CCCCNC(=O)CCC(=O)Nc3cccc(Sc4ncc(N5CCC(C)(N)CC5)nc4N)c3Cl)CC2)C(C)(C)C)cc1 (single isomer, unassigned)		
13	6		Cc1ncsc1-c1ccc([C@H](C)NC(=O)[C@@H]2C[C@@H](O)CN2C(=O)[C@@H](NC(=O)CCCCNC(=O)CC(=O)Nc2cccc(Sc3ncc(N4CCC(C)(N)CC4)nc3N)c2Cl)C(C)(C)C)cc1 (single isomer, unassigned)		
9	7		Cc1ncsc1-c1ccc([C@H](C)NC(=O)[C@@H]2C[C@@H](O)CN2C(=O)[C@@H](NC(=O)CCCNC(=O)CC(=O)Nc2cccc(Sc3ncc(N4CCC(C)(N)CC4)nc3N)c2Cl)C(C)(C)C)cc1 (single isomer, unassigned)		
